ChEMBL document CHEMBL1155541, “Discovery of 6-chloro-2-trifluoromethyl-7-aryl-7H-imidazo[1,2-a]imidazol-3-ylmethylamines, a novel class of corticotropin-releasing factor receptor type 1 (CRF1R) antagonists” (Bioorg Med Chem Lett, 2010)
Active and inactive are the calls of the source. No rule for the calls is given here.

Legend:
[1] = molecular target: T1, Corticotropin-releasing factor receptor 1 (Homo sapiens) (UniProt P34998); test: Antagonist activity at human CRF1 receptor expressed in human IMR-32 cells assessed as inhibition of CRF-stimulated cAMP production; type: functional, cell-based
T1 sequence (whole entry): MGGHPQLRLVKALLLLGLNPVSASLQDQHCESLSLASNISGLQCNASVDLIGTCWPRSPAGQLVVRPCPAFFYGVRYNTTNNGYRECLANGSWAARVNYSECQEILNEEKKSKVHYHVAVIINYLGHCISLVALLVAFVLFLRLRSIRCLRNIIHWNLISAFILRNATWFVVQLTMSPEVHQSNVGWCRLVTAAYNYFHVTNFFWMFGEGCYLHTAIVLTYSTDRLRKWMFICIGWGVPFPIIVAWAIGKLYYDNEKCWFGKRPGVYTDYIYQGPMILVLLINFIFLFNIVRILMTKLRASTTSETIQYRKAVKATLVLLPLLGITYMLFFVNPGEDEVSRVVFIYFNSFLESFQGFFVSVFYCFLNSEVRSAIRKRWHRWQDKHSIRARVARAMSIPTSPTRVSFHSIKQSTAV

[2] = molecular target: T2, Corticotropin-releasing factor receptor 1 (Homo sapiens, UniProt P34998); test: Displacement of [125I] Tyr-o-CRF from human […] expressed in human IMR-32 cells after 100 mins; type: cell-based
T2 sequence (P34998 whole entry): T1 sequence (whole entry)
Summary of the method: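 Membranes from transformed IMR-32 cells incubated with 100 pM [125I]Tyr-o-CRF and increasing test-compound concentrations, 100 min, 25 °C. Buffer: 50 mM Tris pH 7.2, 10 mM MgCl2, 0.5% BSA, 0.005% Triton X-100, aprotinin, leupeptin. Stopped with ice-cold 50 mM Tris pH 7.4, 0.2% BSA. Nonspecific binding defined with o-CRF. Values given as Ki.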

Row | Structure (SMILES) | Activity [1] | Ki [2]
1 | CCCCN(CC)Cc1c(C(F)(F)F)nc2n(-c3c(C)cc(C)cc3C)c(Cl)cn12 | Active | 78 nM
2 | CCCN(Cc1ccc(Cl)cc1)Cc1c(C(F)(F)F)nc2n(-c3c(C)cc(C)cc3C)c(Cl)cn12 | Active | 28 nM
3 | Cc1cc(C)c(-n2c(Cl)cn3c(CN4CCCC4Cc4ccccc4)c(C(F)(F)F)nc23)c(C)c1 (stereo not given) | Active | 190 nM
4 | CCCN(CCc1ccccc1)Cc1c(C(F)(F)F)nc2n(-c3c(C)cc(C)cc3C)c(Cl)cn12 | Active | 21 nM
5 | Cc1cc(C)c(-n2c(Cl)cn3c(CN(C)CCc4cccnc4)c(C(F)(F)F)nc23)c(C)c1 | Active | 1900 nM
6 | CCCN(Cc1ccc(F)cc1)Cc1c(C(F)(F)F)nc2n(-c3c(C)cc(C)cc3C)c(Cl)cn12 | Active | 350 nM
7 | Cc1cc(C)c(-n2c(Cl)cn3c(CN(CCC(F)(F)F)Cc4ccccc4)c(C(F)(F)F)nc23)c(C)c1 | Active | 43 nM
8 | CCCN(CCOC)Cc1c(C(F)(F)F)nc2n(-c3c(C)cc(C)cc3C)c(Cl)cn12 | Active | 32 nM
9 | Cc1cc(C)c(-n2c(Cl)cn3c(CN(CCC4CC4)CC(F)(F)F)c(C(F)(F)F)nc23)c(C)c1 | Active | 6.3 nM
10 | CCCCN(C)Cc1c(C(F)(F)F)nc2n(-c3c(C)cc(C)cc3C)c(Cl)cn12 | Active | 310 nM
11 | CCCN(CC1CC1)C(=O)c1c(C(F)(F)F)nc2n(-c3c(C)cc(C)cc3C)c(Cl)cn12 | Active | 33 nM
12 | CCCN(Cc1c(C(F)(F)F)nc2n(-c3c(C)cc(C)cc3C)c(Cl)cn12)CC1CC1 | Active | 9.1 nM
13 | CCCN(CCC1CC1)Cc1c(C(F)(F)F)nc2n(-c3c(C)cc(C)cc3C)c(Cl)cn12 | Active | 53 nM
14 | Cc1cc(C)c(-n2c(Cl)cn3c(CN(CCc4ccccc4)CCC(F)(F)F)c(C(F)(F)F)nc23)c(C)c1 | Active | 1900 nM
15 | CCCN(Cc1c(C(F)(F)F)nc2n(-c3c(C)cc(C)cc3C)ccn12)CC1CC1 | Active | 470 nM
16 | CCCN(Cc1c(C(F)(F)F)nc2n(-c3c(C)cc(C)cc3C)c(Cl)cn12)CC(F)(F)C(F)(F)F | Active | 440 nM
17 | Cc1cc(C)c(-n2c(Cl)cn3c(CN(CC4CCC4)CC(F)(F)F)c(C(F)(F)F)nc23)c(C)c1 | Active | 13 nM
18 | Cc1cc(C)c(-n2c(Cl)cn3c(CN(CCC(F)(F)F)Cc4cccc(F)c4)c(C(F)(F)F)nc23)c(C)c1 | Active | 49 nM
19 | CCCN(CCC)Cc1c(C(F)(F)F)nc2n(-c3c(C)cc(C)cc3C)c(Cl)cn12 | Active | 69 nM
20 | CCCN(Cc1c(C(F)(F)F)nc2n(-c3c(C)cc(C)cc3C)c(Cl)cn12)CC1CCC1 | Active | 5.3 nM

Row | Structure (SMILES) | Activity [1] | Ki [2]
21 | Cc1cc(C)c(-n2c(Cl)cn3c(CN4CCSCC4)c(C(F)(F)F)nc23)c(C)c1 | Active | 920 nM
22 | CCN(Cc1c(C(F)(F)F)nc2n(-c3c(C)cc(C)cc3C)c(Cl)cn12)CC1CC1 | Active | 9 nM
23 | Cc1cc(C)c(-n2c(Cl)cn3c(CN(CCC(F)(F)F)Cc4ccc(Cl)cc4)c(C(F)(F)F)nc23)c(C)c1 | Active | 12 nM
24 | CCCN(Cc1ccccc1)Cc1c(C(F)(F)F)nc2n(-c3c(C)cc(C)cc3C)c(Cl)cn12 | Active | 170 nM
25 | Cc1cc(C)c(-n2c(Cl)cn3c(CN(C)CCc4ccncc4)c(C(F)(F)F)nc23)c(C)c1 | Active | 7600 nM
26 | CCCN(Cc1c(C(F)(F)F)nc2n(-c3c(C)cc(C)cc3Cl)c(Cl)cn12)CC1CC1 | Active | 4.2 nM
27 | Cc1cc(C)c(-n2c(Cl)cn3c(CN(CCc4ccccc4)CC(F)(F)F)c(C(F)(F)F)nc23)c(C)c1 | Active | 350 nM
28 | C=CCN(CCC)Cc1c(C(F)(F)F)nc2n(-c3c(C)cc(C)cc3C)c(Cl)cn12 | Active | 4.5 nM
29 | CCCN(CCC(F)(F)F)Cc1c(C(F)(F)F)nc2n(-c3c(C)cc(C)cc3C)c(Cl)cn12 | Active | 12 nM
30 | CCCN(CC1CC1)C(=O)c1c(C)nc2n(-c3c(C)cc(C)cc3C)c(Cl)cn12 | Active | 61 nM
31 | C=CCN(CC=C)Cc1c(C(F)(F)F)nc2n(-c3c(C)cc(C)cc3C)c(Cl)cn12 | Active | 13 nM
32 | CCN(Cc1ccccc1)Cc1c(C(F)(F)F)nc2n(-c3c(C)cc(C)cc3C)c(Cl)cn12 | Active | 350 nM
33 | Cc1cc(C)c(-n2c(Cl)cn3c(CN(CCC(F)(F)F)CC4CC4)c(C(F)(F)F)nc23)c(C)c1 | Active | 16 nM
34 | Cc1cc(C)c(-n2c(Cl)cn3c(CN(C)Cc4ccccc4)c(C(F)(F)F)nc23)c(C)c1 | Active | 160 nM
35 | Cc1cc(C)c(-n2c(Cl)cn3c(CN4CCCC(C)C4)c(C(F)(F)F)nc23)c(C)c1 (stereo not given) | Active | 5800 nM
36 | Cc1cc(C)c(-n2c(Cl)cn3c(CN(C)Cc4ccco4)c(C(F)(F)F)nc23)c(C)c1 | Active | 180 nM
37 | CCCN(Cc1c(C(F)(F)F)nc2n(-c3c(C)cc(C)cc3C)c(Cl)cn12)CC(F)(F)F | Active | 8.3 nM
38 | C=C(C)CN(CC)Cc1c(C(F)(F)F)nc2n(-c3c(C)cc(C)cc3C)c(Cl)cn12 | Active | 67 nM
39 | Cc1cc(C)c(-n2c(Cl)cn3c(CN4CCOCC4)c(C(F)(F)F)nc23)c(C)c1 | Active | 1700 nM
40 | Cc1cc(C)c(-n2c(Cl)cn3c(CN4CC=CCC4)c(C(F)(F)F)nc23)c(C)c1 | Active | 760 nM

Row | Structure (SMILES) | Activity [1] | Ki [2]
41 | Cc1cc(C)c(-n2c(Cl)cn3c(CN4CCC(c5ccccc5)C4)c(C(F)(F)F)nc23)c(C)c1 (stereo not given) | Active | 610 nM
42 | Cc1cc(C)c(-n2c(Cl)cn3c(CN4CCCCC4C)c(C(F)(F)F)nc23)c(C)c1 (stereo not given) | Active | 1600 nM
43 | Cc1cc(C)c(-n2c(Cl)cn3c(CN4CCCC4c4ccccc4)c(C(F)(F)F)nc23)c(C)c1 (stereo not given) | Active | > 7000 nM
44 | CCN(Cc1ccc(Cl)c(Cl)c1)Cc1c(C(F)(F)F)nc2n(-c3c(C)cc(C)cc3C)c(Cl)cn12 | Active | 580 nM
45 | CCN(Cc1ccccc1C)Cc1c(C(F)(F)F)nc2n(-c3c(C)cc(C)cc3C)c(Cl)cn12 | Active | 4800 nM
46 | Cc1cc(C)c(-n2c(Cl)cn3c(CN4CCC(C)CC4)c(C(F)(F)F)nc23)c(C)c1 | Active | 3200 nM
47 | CCCN(Cc1ccc([N+](=O)[O-])cc1)Cc1c(C(F)(F)F)nc2n(-c3c(C)cc(C)cc3C)c(Cl)cn12 | Active | 150 nM
48 | Cc1cc(C)c(-n2c(Cl)cn3c(CN(C)CCc4ccccc4)c(C(F)(F)F)nc23)c(C)c1 | Active | 150 nM
49 | CCN(CCC1CC1)Cc1c(C(F)(F)F)nc2n(-c3c(C)cc(C)cc3C)c(Cl)cn12 | Active | 13 nM
50 | CCCN(Cc1c(C(F)(F)F)nc2n(-c3ccc(C)cc3OC)c(Cl)cn12)CC1CC1 | Active | 13 nM
51 | CCCCN(Cc1ccccc1)Cc1c(C(F)(F)F)nc2n(-c3c(C)cc(C)cc3C)c(Cl)cn12 | Active | 130 nM
52 | Cc1cc(C)c(-n2c(Cl)cn3c(CN4CCCCC4)c(C(F)(F)F)nc23)c(C)c1 | Active | 1200 nM
53 | CCN(Cc1c(C(F)(F)F)nc2n(-c3c(C)cc(C)cc3C)c(Cl)cn12)CC1CCC1 | Active | 16 nM
54 | CCCN(Cc1cccc(F)c1)Cc1c(C(F)(F)F)nc2n(-c3c(C)cc(C)cc3C)c(Cl)cn12 | Active | 260 nM
55 | Cc1cc(C)c(-n2c(Cl)cn3c(CN(Cc4ccc(F)cc4)CC(F)(F)F)c(C(F)(F)F)nc23)c(C)c1 | Active | 160 nM
56 | Cc1cc(C)c(-n2c(Cl)cn3c(CN(C)CCc4ccccn4)c(C(F)(F)F)nc23)c(C)c1 | Active | 4300 nM
57 | Cc1cc(C)c(-n2c(Cl)cn3c(CN(CCC4CC4)CCC(F)(F)F)c(C(F)(F)F)nc23)c(C)c1 | Active | 110 nM
58 | Cc1cc(C)c(-n2c(Cl)cn3c(CN(CC4CC4)CC(F)(F)F)c(C(F)(F)F)nc23)c(C)c1 | Active | 5.2 nM
59 | CCN(CCc1ccccc1)Cc1c(C(F)(F)F)nc2n(-c3c(C)cc(C)cc3C)c(Cl)cn12 | Active | 6 nM
60 | Cc1cc(C)c(-n2c(Cl)cn3c(CN(CCC(F)(F)F)Cc4ccc(F)cc4)c(C(F)(F)F)nc23)c(C)c1 | Active | 34 nM
